Test results as given in the RNAGym collection of RNA variant scans (doi:10.1126/science.aae0568).
Fewer inactive variants are shown than the library holds.

B1: tRNA (parent)
chain: GUUCCGUUGGCGUAAUGGUAACGCGUCUCCCUCCUAAGGAGAAGACUGCGGGUUCGAGUCCCGUACGGAACG

Variants of: B1
Test: yeast fitness relative to wild type (ratio to wild type); higher = fitter; tRNA-Arg(CCU), competitive growth, 37 C, YPD
Method in brief: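 Variants of the tRNA-Arg(CCU) gene were chemically synthesised with a 3% per-site mutation rate across 69 sites and placed at the native genomic locus in Saccharomyces cerevisiae. Six parallel replicates of the pooled strains were competed in YPD at 37°C for 24 hours, and gene amplicons from the start and end populations were read by 100-nucleotide paired-end sequencing. Darwinian fitness relative to wild type was derived from changes in genotype frequencies. Genotypes required ≥ 100 starting reads, and estimates < 0.5 were set to 0.5.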

Variant | yeast fitness
GUUCCGUUGGCGUAAUGGUAACGCGUCUCCCGUCUAGGGAGAAGACUGCGGGUUCGAGUCCCGUACGGAACG [U32G C33U A37G] | ≤ 0.5
GUUCCGUUGGCGUAAUGGUAACGCGUCUCCCGCCUAAGGAGAAGGCUGUGGGUUCGAGUCCCGUACGGAACG [U32G A45G C49U] | ≤ 0.5
GUUCCGUUGGCGUAAUGGUAACGCGUCUCCCGGCUAAGGAGAAGACUGCGGGUUCGAGUCCCGUACGGAACG [U32G C33G] | 0.59
GUUCCGUUGGCGUAAUGGUAACGCGUCUCCCGACUAAGGAGAAGACUGCGGGUUCGAGUCCCGUACGGAACG [U32G C33A] | 0.601
GUUCCGUUGGCGUAAUGGUAACGCGUCUCCCGCCUAAGCAGAAGACUGCGGCUUCGAGUCCCGUACGGAACG [U32G G39C G52C] | 0.531
GUUCCGUUGGCGUAAUGGUAACGCGUCUCCCGCCUAAGGAGAAGACUGCGGGUUCGAGUCAAGUACGGAACG [U32G C61A C62A] | 0.537
GUUCCGUUGGCGUAAUGGUAACGCGUCUCCCGCCUAUGGAGAAGACUGCGGGUUCGAGUCCCGUACGGAACG [U32G A37U] | 0.55
GUUCCGUUGGCGUAAUGGUAACGCGUCUCCCGCAUAAGGCGAAGACUGCGGGUUCGAGUUCCGUACGGAACG [U32G C34A A40C C60U] | ≤ 0.5
GUUCCGUUGGCGUAAUGGUAACGCGUCUCCCGGCUAAGGAGAAGACUGCGGGUUCGAGUCCCGUUCGGAACG [U32G C33G A65U] | ≤ 0.5
GUUCCGUUGGCGUAAUGGUAACGCGUCUCCCCCCUAAGGAGAAGACUGCGGGUUCGAGGCCCGUACGGAACG [U32C U59G] | 0.878
GUUCCGUUGGCGUAAUGGUAACGCGUCUCCCGCCUAAGGAAAAGACUGCGGGUUCGAGUGCCGUGCGGAACG [U32G G41A C60G A65G] | 0.548
GUUCCGUUGGCGUAAUGGUAACGCGUCUCCCCCCUAAGGAGAAGACUGCGGGUACGAGUCCCGUGCGGAACG [U32C U54A A65G] | ≤ 0.5
GUUCCGUUGGCGUAAUGGUAACGCGUCUCCCGCCUUAGGAGAAGGCUGCGGGUUCGAGUCCCGUACGGAACG [U32G A36U A45G] | ≤ 0.5
GUUCCGUUGGCGUAAUGGUAACGCGUCUCCCGCCUAAGGAGAAGACUGCGGGUUGGAGUCCCGUACGGAACG [U32G C55G] | ≤ 0.5
GUUCCGUUGGCGUAAUGGUAACGCGUCUCCCGCCUAAGGAGAAGCCUGCGGGUUCAAGUCCCGUAUGGAACG [U32G A45C G56A C66U] | ≤ 0.5
GUUCCGUUGGCGUAAUGGUAACGCGUCUCCCGCCUAAGGAGGAGACUGCGGGUUCGAGUCCCGUACGGAACG [U32G A42G] | 0.56
GUUCCGUUGGCGUAAUGGUAACGCGUCUCCCGCCUAAGGAGAAGACUGCGGGUUCGAGUCUCGUACUGAACG [U32G C61U G67U] | ≤ 0.5
GUUCCGUUGGCGUAAUGGUAACGCGUCUCCCGCUUAAGGAGAAGACUGCGGAUUCGAGUCCCGUACGGAACG [U32G C34U G52A] | 0.589
GUUCCGUUGGCGUAAUGGUAACGCGUCUCCCCCCUAAGGAGAAGACUGCGGGUGCGAGUCCUGUACGGAACG [U32C U54G C62U] | 0.565

Variant | yeast fitness
GUUCCGUUGGCGUAAUGGUAACGCGUCUCCCGCCUAAGGAGAAGACUGCGGGUUCGAGUCCCGUACGGUACG [U32G A69U] | 0.711
GUUCCGUUGGCGUAAUGGUAACGCGUCUCCCGCCUAAGGUGAAGACUGCGGAUUCGUGUCCCGUACGGAACG [U32G A40U G52A A57U] | ≤ 0.5
GUUCCGUUGGCGUAAUGGUAACGCGUCUCCCGCCUAAGGAGAAGCCUGCGGGUUCGAGUCCCGUACGAAACG [U32G A45C G68A] | ≤ 0.5
GUUCCGUUGGCGUAAUGGUAACGCGUCUCCCGCCUAAGGAGAAGGCUGCGGGUUCGAGUCCCGUACGGAACG [U32G A45G] | 0.673
GUUCCGUUGGCGUAAUGGUAACGCGUCUCCCGCCUAAGGAGAAGCCUGCGGGUUCGAGUCCCGUACGGAACG [U32G A45C] | 0.692
GUUCCGUUGGCGUAAUGGUAACGCGUCUCCCGCCUAAAGAGAAGACUGCGGGUUCGAGUCCCGUACGGAACG [U32G G38A] | 0.586
GUUCCGUUGGCGUAAUGGUAACGCGUCUCCCGCCUACGGAGAAGACUGCGGGUUCGCGUCCCAUACGGAACG [U32G A37C A57C G63A] | ≤ 0.5
GUUCCGUUGGCGUAAUGGUAACGCGUCUCCCGCCUAAGGAGAAGACUGCGGGUUCGAGUCCCGUGCGGAACG [U32G A65G] | 0.718
GUUCCGUUGGCGUAAUGGUAACGCGUCUCCCGCCUAAGGUGAAGACUGCGGGUUCGAGUCCCGGACGGAACG [U32G A40U U64G] | 0.543
GUUCCGUUGGCGUAAUGGUAACGCGUCUCCCGCCUAAGGAGAAGAAUGCGGGUUCGAGUCCCGUACGGAACG [U32G C46A] | 0.667
GUUCCGUUGGCGUAAUGGUAACGCGUCUCCCGCCUAAGGAGAAGAUUGCGGGUUCGAGUCCCGUACGGAACG [U32G C46U] | 0.562
GUUCCGUUGGCGUAAUGGUAACGCGUCUCCCGCCUAAGCAGAAGACUGCGGGUUCGUGUCCGGUACGGAACG [U32G G39C A57U C62G] | ≤ 0.5
GUUCCGUUGGCGUAAUGGUAACGCGUCUCCCGCCUAAGGAGAAGACUGCGGGUUCGAGUCCCGUACGGAGCG [U32G A70G] | 0.628
GUUCCGUUGGCGUAAUGGUAACGCGUCUCCCGCCUAAGGAGAAGACUGCGGGUUCGAGUCCCGUACGGACCG [U32G A70C] | 0.787
GUUCCGUUGGCGUAAUGGUAACGCGUCUCCCGCCUAAGGAGAAGACUGGGGGUUAGAGUCCCGUACGGAACG [U32G C49G C55A] | 0.65
GUUCCGUUGGCGUAAUGGUAACGCGUCUCCCGCCUAAGGUGAAGACUGCGGAUUCGUGUCCCGUCCGGAACG [U32G A40U G52A A57U A65C] | ≤ 0.5
GUUCCGUUGGCGUAAUGGUAACGCGUCUCCCGCCUAAGGAGACGACUGCGGGUUCGAGUCCCGUACGGAACG [U32G A43C] | 0.694
GUUCCGUUGGCGUAAUGGUAACGCGUCUCCCCCCUAAGGAGAAGACUGCGGGUUCGAGUCCCGCACGGAACG [U32C U64C] | 0.946
GUUCCGUUGGCGUAAUGGUAACGCGUCUCCCCCCUAAGGAGAAGACUGCGGGUUCGAGUCCCGGACGGAACG [U32C U64G] | 0.754
